Test results reported in ChEMBL document CHEMBL4689842, “EUbOPEN Chemogenomics Library wave 1” (2021).
Where “and” joins values, the source holds several entries; their conditions need not be identical. Identical values can stand only once.

Test system: HEK-293T
Test: Multiplex assay against HEK293T;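 for Population Tubulin-Different-Phenotype (%): share of the cells with healthy nuclei that show this phenotype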
Assay type: toxicity, cell-based
Details: human, 10 µM, compound concentration 10 uM
How it was run: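 At seeding, live cells were stained with Hoechst33342, BioTracker Green Microtubule Cytoskeleton Dye, MitoTracker Red and Annexin V Alexa Fluor 680. After compound addition they were imaged on a CQ1 microscope at 37°C and 5% CO2, and CellPathfinder machine-learning gating sorted them into Hoechst high-intensity objects or normal cells, with normal cells further split into healthy, pyknosed or fragmented nuclei and pyknosed cells into mitotic or apoptotic. Tubulin, mitochondrial-mass and membrane-permeability phenotypes are given as per cents of cells with healthy nuclei.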

## Cc1cc(NC(=O)c2cccc(S(F)(F)(F)(F)F)c2)cc(-n2ccn3nc(-c4cccnc4)cc23)c1 [BAY-309]
12 h, replicate 1
  Population Fragmented Nuclei (%): 16% and 13%
  Population Healthy Nuclei (%): 34% and 63%
  Population Hoechst High Intensity Objects (%): 16% and 9%
  Population Membrane Permeable-Phenotype (%): 25% and 14%
  Population Mitochondria Different-Phenotype (%): 32% and 12%
  Population Mitotic Cells (%): 34% and 83%
  Population Normal (%): 83% and 90%
  Population Pyknosed Nuclei (%): 48% and 23%
  Population Tubulin-Different-Phenotype (%): 86% and 41%
  Total Cell Count: 619 and 653
12 h, replicate 2
  Population Fragmented Nuclei (%): 3% and 2%
  Population Healthy Nuclei (%): 87% and 72%
  Population Hoechst High Intensity Objects (%): 2% and 4%
  Population Membrane Permeable-Phenotype (%): 16% and 17%
  Population Mitotic Cells (%): 92% and 54%
  Population Normal (%): 97% and 95%
  Population Tubulin-Different-Phenotype (%): 59% and 98%
  Total Cell Count: 1524 and 975
24 h, replicate 1
  Population Fragmented Nuclei (%): 19% and 9%
  Population Healthy Nuclei (%): 29% and 77%
  Population Hoechst High Intensity Objects (%): 16% and 7%
  Population Membrane Permeable-Phenotype (%): 10% and 21%
  Population Normal (%): 83% and 92%
  Population Tubulin-Different-Phenotype (%): 85% and 66%
  Total Cell Count: 590 and 755
24 h, replicate 2
  Population Healthy Nuclei (%): 79% and 66%
  Population Hoechst High Intensity Objects (%): 3% and 6%
  Population Mitotic Cells (%): 94% and 45%
  Population Normal (%): 96% and 93%
  Population Tubulin-Different-Phenotype (%): 67% and 98%
  Total Cell Count: 2348 and 996
